Assay outcomes (PubChem)
Compounds with a hit are over-represented: about 3.1% of the library has one in this group of screens.
CSC inhib: cancer stem cell viability inhibitors, primary screen, luminescence. cancer stem cell-like cells viability. inhibition, % at 7.5 µM. 300,000 compounds, 1.1% hits. AID 2717, 2010; in the data active means inhibition above about 75%; inconclusive means no clear call, values can overlap the other calls; tested in HMLE shEcad cells
Calb FLC: C. albicans growth inhibition with fluconazole, primary screen, CaCi-2 strain, Alamar Blue fluorescence; C. albicans CaCi-2 (fluconazole-resistant clinical isolate) + fluconazole, 48 h; growth inhibition, % (no concentration beside the values); 300,000 compounds, 0.57% hits; AID 1979, 2009;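 active means growth inhibition above about 58% in most replicates, limit read from the data, passing the limit was not always enough; inconclusive means exactly half the replicates above a set limit; inactive means most replicates below a set limit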;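 further: all wells also contain fluconazole at 8 µg/ml as a sub-toxic cotreatment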
HIF act: HIF pathway transcriptional activators, primary screen, cell-based, U2OS HRE-luciferase, luminescence. U2OS HRE-luciferase reporter; normalized: DMSO 0%, desferrioxamine 100%. activation, % at 7.5 µM (by protocol). 300,000 compounds, 0.32% hits. AID 1910, 2009;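 active means mean activation of at least 10% of the iron chelator positive control signal, with at least half of replicates also reaching 10%; inconclusive means mean and replicate majority disagree about reaching 10%; inactive means mean and most replicates under 10%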
PolyA inh: polyadenylation inhibitors in yeast reporter cells, primary screen, luminescence, S. cerevisiae; 300,000 compounds, 0.02% hits; activity score, % at 12 µM; S. cerevisiae SKY197-pL101 polyadenylation reporter, beta-gal luminescence; efflux-impaired pdr1/pdr3 knockout yeast; score 100 = 6 SD above DMSO;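 active means lowest replicate activity score at least 50, where 100 means six control SD above control mean; inconclusive means lowest score under 50 but half or more replicates reach 50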;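 further: yeast exposed to compound for 9 h at 30 °C; higher score means more reporter readthrough which indicates perturbed polyadenylation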
Beta apoptosis: inhibitors of cytokine-induced beta cell apoptosis, primary screen, luminescence | protection from apoptosis, % (no concentration beside the values) | 300,000 compounds, 0.8% hits | INS-1E cytokine-induced death, ATP luminescence, 48 h; percent of positive-control rescue, neutral wells zero;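 active means Every replicate reaches about 75%, or at least half do and their mean reaches it too, limit read from the data; inconclusive means At least half of replicates reach the limit but their mean does not; inactive means Under half of replicates reach the limit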;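 further: higher means more ATP so stronger rescue from cytokine killing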
T cruzi inh: inhibitors of intracellular T. cruzi growth, primary screen, luminescence, NIH3T3 host cells. T. cruzi beta-gal in NIH3T3, 90 h. inhibition, % (no concentration beside the values). 300,000 compounds, 1.4% hits;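 active means mean inhibition across valid replicates above about 55%, limit read from the data; inconclusive means mean below that limit but half or more replicates reach it; inactive means mean below it, under half of replicates reach it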;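 further: signal also drops with host cell toxicity which is not excluded here; higher percent means less beta-gal luminescence so fewer parasites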
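System: NIH/3T3 fibroblasts plus reporter T. cruzi. Medium: DMEM plus 2% FBS. Probe or stimulus: 5000 reporter trypomastigotes per well. Compound: single 50 nL compound addition per well in DMSO. Incubation: co-culture of at least 90 h after 3 h attachment. Detection: GalScreen β-gal luminescence, detergent lysis, 60 min. Evaluation: parasite load inhibition, %.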
Each line names hits and unclear results; the compound was inactive in the other large screens.

C=CCn1cc(/C=N/Nc2nc3ccccc3[nH]2)c2ccccc21	CSC inhib 92.4, Beta apoptosis 109.0
Cc1cc(C(=O)CN2C(=O)C(=O)N(Cc3ccccc3)C2=O)c(C)n1Cc1ccccc1	CSC inhib 96.7 (no result: Calb FLC, HIF act, PolyA inh, T cruzi inh)
COc1ccc(N2CCN(C(=O)COc3ccc4c(C)c(C)c(=O)oc4c3C)CC2)cc1	HIF act 51.2
CCOC(=O)c1c(NC(=O)N/N=C/c2ccccc2OCC)sc(C(C)=O)c1C	T cruzi inh 68.0 (no result: CSC inhib, Beta apoptosis)
O=C(O)c1cnc(-c2ccccc2)nc1Sc1ccc(Cl)cc1Cl	Calb FLC 106 (no result: Beta apoptosis)
FC(F)(F)COc1nc(N2CCOCC2)nc(N(c2ccccc2)c2ccccc2)n1	none (no result: CSC inhib, Beta apoptosis)
CCc1ccc(/C=C/C(=O)c2cc(Br)ccc(=O)c2O)cc1	Calb FLC 93.8
CSc1nc(NS(=O)(=O)c2ccc(F)cc2F)nn1C	none
O=C(NNC(=O)c1ccccc1OCc1ccc(F)cc1)c1ccccc1O	Beta apoptosis 87
O=S(=O)(c1ccc2c(c1)C(=NO)c1cc(S(=O)(=O)N3CCCCC3)ccc1-2)N1CCCCC1	CSC inhib 122, Beta apoptosis 106, T cruzi inh 77
O=C(Nc1cccnc1Cl)c1cc([N+](=O)[O-])ccc1Cl	T cruzi inh 66.4
Cc1cccc(NC(=O)CN2NS(=O)(=O)c3ccccc3C2=O)c1	none
CCN(CC)S(=O)(=O)c1ccc(N2CCN(c3ccccc3OC)CC2)c(N)c1	Beta apoptosis 126.3
CC1CCc2c(sc(NC(=O)Cn3cnc([N+](=O)[O-])n3)c2C(N)=O)C1 (stereo not drawn)	T cruzi inh 68
Cc1ccc(/C=C/C(=O)NC2CCCCCCC2)o1	CSC inhib 144.6
O=C(Nc1ccccc1NC(=O)c1ccccc1Cl)c1ccccc1Cl	none
O=C(NCCCN1CCOCC1)C1Cc2c(ccc3ccccc23)O1 (stereo not drawn)	none (no result: CSC inhib)
Cc1ccc2nc(-c3ccncc3)cc(C(=O)N3CCOCC3)c2c1	none (no result: Beta apoptosis)
COC(=O)c1ccccc1NC(=O)CCC(=O)N1CC(C)Oc2ccc(C)cc21 (stereo not drawn)	none
O=C(Nc1ccccc1C(=O)NCc1cccnc1)c1ccc(Cl)cc1Cl	none
COc1ccc(N2CCN(C(CNC(=O)c3ccco3)c3cccnc3)CC2)cc1 (stereo not drawn)	none
Cc1[nH]n(C2=NCCS2)c(=O)c1N=Nc1cccc(C(F)(F)F)c1	Beta apoptosis 94, T cruzi inh 60
CC(C)(C)NC(=O)NC(=O)CN1CCCc2ccccc21	Calb FLC 114.2 (no result: HIF act, PolyA inh, T cruzi inh)
COc1ccc(-c2nn(CC(=O)NCCc3ccccc3)c(=S)n2C)cc1	none
COc1ccccc1C(NC(C)=O)c1cc(Cl)c2cccnc2c1O (stereo not drawn)	CSC inhib 101, Beta apoptosis 94, T cruzi inh 61
CCOC(=O)c1c(NC(=O)N/N=C/c2ccc(O)c(OC)c2)sc(C(C)=O)c1C	none
Cc1nc2ccccc2nc(C)c1=NOCc1cccc(Cl)c1	none
O=[N+]([O-])C(/C=C(/Cl)[N+](=O)[O-])=C(N1CCCCC1)N1CCCCC1	T cruzi inh 55.3
Cc1ccccc1CN1CCN(C2CCC2)CC1CCO (stereo not drawn)	none (no result: Beta apoptosis)
Cc1ccc(C(NC(=O)C(C)C)c2cc([N+](=O)[O-])c3cccnc3c2O)cc1 (stereo not drawn)	CSC inhib 144.4
CC(C)C(Sc1nc(-c2ccccc2)cc(-c2ccccc2)c1C#N)C(=O)O (stereo not drawn)	Calb FLC 87
Cc1ccc(-c2csc(NC(=O)CCCc3cccs3)n2)cc1	none (no result: CSC inhib)
COC(=O)CSc1nc(-c2ccccc2)nc2ccccc12	none
NC(=O)c1c(NC(=O)Cn2cnc([N+](=O)[O-])n2)sc2c1CCCC2	none (no result: CSC inhib)
CC(C)(CC(=O)O)CC(=O)NNc1ncccc1C#N	none
COc1ccc(N=C2NN=C(c3ccc4c(c3)OCCO4)CS2)cc1	none
O=C(Nc1ccc(OC(F)(F)F)cc1)Nc1cccnc1	none
CCCOc1ccc(/C=N/Nc2ccccc2[N+](=O)[O-])c(O)c1	none (no result: CSC inhib)
CC(C)n1c(/C=C/[C@H](O)C[C@H](O)CC(=O)O)c(-c2ccc(F)cc2)c2ccccc21	none (no result: CSC inhib, Calb FLC, HIF act, PolyA inh, T cruzi inh)
CCC(=O)NC(/C=C/c1ccccc1)c1cc([N+](=O)[O-])c2cccnc2c1O (stereo not drawn)	CSC inhib 151.1, Beta apoptosis 77.3
O=C(CSC(=S)N1CCOCC1)Nc1nccs1	none
CCN(Cc1ccccc1)C(=O)CCNS(=O)(=O)c1ccc2c(c1)CC(C)N2C(C)=O (stereo not drawn)	HIF act 69 (no result: Beta apoptosis)
Cc1cc(C)c(OCCN(C)Cc2ccccc2)c(Br)c1	T cruzi inh 57 (no result: CSC inhib)
c1ccc(N2CCN(c3nc(-c4cccs4)nc4ccccc34)CC2)cc1	none
O=S(=O)(c1ccc(F)cc1)N1CCN(CC(O)COc2ccccc2F)CC1 (stereo not drawn)	none
CC(C)c1ccccc1OCC(O)CN1CCN(S(=O)(=O)c2ccc([N+](=O)[O-])cc2)CC1 (stereo not drawn)	T cruzi inh 55
CCOC(=O)C1(Cc2ccccc2C(F)(F)F)CCN(C(C)CCn2cccn2)CC1 (stereo not drawn)	T cruzi inh 67.9
Cc1[nH]c2ccccc2c1C(Nc1nccs1)c1ccncc1 (stereo not drawn)	none (no result: CSC inhib)
COC(=O)c1c(C(=O)OC)c(-c2ccc(C)cc2)n2c1CCC2	none
Nc1ccccc1NC(=O)c1ccccc1	HIF act 25
CCOc1ccc(S(=O)(=O)N2CCCCC2)cc1NS(=O)(=O)c1cccs1	none (no result: CSC inhib, Calb FLC, HIF act, PolyA inh, T cruzi inh)
COC(=O)Nc1nnc(Cc2ccc(OC)cc2)s1	HIF act 39.8
O=C1N(c2ccccc2)C[C@@H]2C[C@@H](c3cc4ccccc4o3)N3CCC[C@@]123	T cruzi inh 56 (no result: CSC inhib, Beta apoptosis)
CC(=O)NC(C)c1cc(Cl)c2ccccc2c1O (stereo not drawn)	none (no result: Calb FLC, HIF act, PolyA inh, T cruzi inh)
CCCC(NCC(O)COc1ccc(-c2ccccc2)cc1)c1ccccc1 (stereo not drawn)	T cruzi inh 65.6 (no result: CSC inhib)
Cc1cc(C)c2[nH]c3nc(SCC(=O)O)nnc3c2c1	none (no result: Beta apoptosis)
CCCC(=O)N1CCN(c2ccc(NC(=S)NC(=O)c3cccc(C)c3)cc2)CC1	none
Cc1cc(-c2ccc(C(C)C)c(S(=O)(=O)N3CCC(C)CC3)c2)on1	none
CN1CCN(Cc2nc3ccccc3c(=O)n2Cc2nc(-c3ccccc3F)cs2)CC1	HIF act 19.9
Cc1ccc(/C=C/C(=O)c2cc(Br)ccc2OC(=O)c2ccco2)cc1	CSC inhib 93.3
O=C1OC(c2ccc(F)cc2)=C/C1=C\c1ccc([N+](=O)[O-])o1	T cruzi inh 66
CCOC(=O)c1sc2nc(CC(=O)OC)nc(N3CCN(c4ccc(OC)cc4)CC3)c2c1C	T cruzi inh 63
